Data from ChEMBL document CHEMBL4689842, “EUbOPEN Chemogenomics Library wave 1” (2021).

Experiments:
HEK-293T = experiment: Incucyte cell viability with HEK293T; assay type: toxicity, cell-based; settings: human, 10 µM, compound concentration 10 uM; further: filed as whole numbers so only -1 and 0 and 1 occur
U2OS = experiment: Multiplex assay against U2OS; assay type: toxicity, cell-based; settings: human
Summary of the method: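 Compound was added to live cells that had been stained at seeding with Hoechst33342, BioTracker Green Microtubule Cytoskeleton Dye, MitoTracker Red and Annexin V Alexa Fluor 680, and imaging followed on a CQ1 microscope at 37°C and 5% CO2. CellPathfinder machine-learning gating divided cells into Hoechst high-intensity objects or normal cells, normal cells into healthy, pyknosed or fragmented nuclei, and pyknosed cells into mitotic or apoptotic. Tubulin, mitochondrial-mass and membrane-permeability phenotypes are per cents of healthy-nucleus cells.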

[1] = 6 h, replicate number 1, timepoint 6 hours
[2] = 24 h, replicate number 1, timepoint 24 hours
[3] = 12 h, 1 µM, compound concentration 1 uM, replicate 1
[4] = 12 h, 1 µM, compound concentration 1 uM, replicate 2
[5] = 12 h, 10 µM, compound concentration 10 uM, replicate 1
[6] = 12 h, 10 µM, compound concentration 10 uM, replicate 2
[7] = 24 h, 1 µM, compound concentration 1 uM, replicate 1
[8] = 24 h, 1 µM, compound concentration 1 uM, replicate 2
[9] = 24 h, 10 µM, compound concentration 10 uM, replicate 1
[10] = 24 h, 10 µM, compound concentration 10 uM, replicate 2

CC[C@@H]1C(=O)N(C)c2cnc(Nc3ccc(C(=O)NC4CCN(C)CC4)cc3OC)nc2N1C1CCCC1 [BI-2536]
Growth Rate (HEK-293T; 0 h, replicate number 2, timepoint 0 hours): 1 | Growth Rate (HEK-293T; [1]): 0 | Growth Rate (HEK-293T; 12 h, replicate number 1, timepoint 12 hours): 0 | Growth Rate (HEK-293T; 18 h, replicate number 1, timepoint 18 hours): 0 | Growth Rate (HEK-293T; [2]): 0 | Population Apoptotic (%) (U2OS; [3]): 100% | Population Fragmented Nuclei (%) (U2OS; [3]): 16% | Population Healthy Nuclei (%) (U2OS; [3]): 80% | Population Hoechst High Intensity Objects (%) (U2OS; [3]): 1% | Population Membrane Permeable-Phenotype (%) (U2OS; [3]): 40% | Population Mitochondria Different-Phenotype (%) (U2OS; [3]): 16% | Population Mitotic Cells (%) (U2OS; [3]): 0% | Population Normal (%) (U2OS; [3]): 98% | Population Pyknosed Nuclei (%) (U2OS; [3]): 3% | Population Tubulin-Different-Phenotype (%) (U2OS; [3]): 35% | Total Cell Count (U2OS; [3]): 142 | Population Apoptotic (%) (U2OS; [4]): 70% | Population Fragmented Nuclei (%) (U2OS; [4]): 10% | Population Healthy Nuclei (%) (U2OS; [4]): 79% | Population Hoechst High Intensity Objects (%) (U2OS; [4]): 8% | Population Membrane Permeable-Phenotype (%) (U2OS; [4]): 33% | Population Mitochondria Different-Phenotype (%) (U2OS; [4]): 24% | Population Mitotic Cells (%) (U2OS; [4]): 30% | Population Normal (%) (U2OS; [4]): 91% | Population Pyknosed Nuclei (%) (U2OS; [4]): 10% | Population Tubulin-Different-Phenotype (%) (U2OS; [4]): 34% | Total Cell Count (U2OS; [4]): 107 | Population Apoptotic (%) (U2OS; [5]): 76% | Population Fragmented Nuclei (%) (U2OS; [5]): 15% | Population Healthy Nuclei (%) (U2OS; [5]): 76% | Population Hoechst High Intensity Objects (%) (U2OS; [5]): 2% | Population Membrane Permeable-Phenotype (%) (U2OS; [5]): 41% | Population Mitochondria Different-Phenotype (%) (U2OS; [5]): 72% | Population Mitotic Cells (%) (U2OS; [5]): 23% | Population Normal (%) (U2OS; [5]): 97% | Population Pyknosed Nuclei (%) (U2OS; [5]): 8% | Population Tubulin-Different-Phenotype (%) (U2OS; [5]): 99% | Total Cell Count (U2OS; [5]): 160 | Population Apoptotic (%) (U2OS; [6]): 81% | Population Fragmented Nuclei (%) (U2OS; [6]): 23% | Population Healthy Nuclei (%) (U2OS; [6]): 67% | Population Hoechst High Intensity Objects (%) (U2OS; [6]): 8% | Population Membrane Permeable-Phenotype (%) (U2OS; [6]): 51% | Population Mitochondria Different-Phenotype (%) (U2OS; [6]): 94% | Population Mitotic Cells (%) (U2OS; [6]): 18% | Population Normal (%) (U2OS; [6]): 91% | Population Pyknosed Nuclei (%) (U2OS; [6]): 9% | Population Tubulin-Different-Phenotype (%) (U2OS; [6]): 100% | Total Cell Count (U2OS; [6]): 123 | Population Apoptotic (%) (U2OS; [7]): 46% | Population Fragmented Nuclei (%) (U2OS; [7]): 17% | Population Healthy Nuclei (%) (U2OS; [7]): 73% | Population Hoechst High Intensity Objects (%) (U2OS; [7]): 2% | Population Membrane Permeable-Phenotype (%) (U2OS; [7]): 20% | Population Mitochondria Different-Phenotype (%) (U2OS; [7]): 29% | Population Mitotic Cells (%) (U2OS; [7]): 53% | Population Normal (%) (U2OS; [7]): 97% | Population Pyknosed Nuclei (%) (U2OS; [7]): 9% | Population Tubulin-Different-Phenotype (%) (U2OS; [7]): 17% | Total Cell Count (U2OS; [7]): 145 | Population Apoptotic (%) (U2OS; [8]): 55% | Population Fragmented Nuclei (%) (U2OS; [8]): 21% | Population Healthy Nuclei (%) (U2OS; [8]): 69% | Population Hoechst High Intensity Objects (%) (U2OS; [8]): 12% | Population Membrane Permeable-Phenotype (%) (U2OS; [8]): 15% | Population Mitochondria Different-Phenotype (%) (U2OS; [8]): 35% | Population Mitotic Cells (%) (U2OS; [8]): 44% | Population Normal (%) (U2OS; [8]): 87% | Population Pyknosed Nuclei (%) (U2OS; [8]): 8% | Population Tubulin-Different-Phenotype (%) (U2OS; [8]): 10% | Total Cell Count (U2OS; [8]): 115 | Population Apoptotic (%) (U2OS; [9]): 93% | Population Fragmented Nuclei (%) (U2OS; [9]): 18% | Population Healthy Nuclei (%) (U2OS; [9]): 72% | Population Hoechst High Intensity Objects (%) (U2OS; [9]): 5% | Population Membrane Permeable-Phenotype (%) (U2OS; [9]): 61% | Population Mitochondria Different-Phenotype (%) (U2OS; [9]): 99% | Population Mitotic Cells (%) (U2OS; [9]): 6% | Population Normal (%) (U2OS; [9]): 94% | Population Pyknosed Nuclei (%) (U2OS; [9]): 9% | Population Tubulin-Different-Phenotype (%) (U2OS; [9]): 99% | Total Cell Count (U2OS; [9]): 180 | Population Apoptotic (%) (U2OS; [10]): 88% | Population Fragmented Nuclei (%) (U2OS; [10]): 22% | Population Healthy Nuclei (%) (U2OS; [10]): 70% | Population Hoechst High Intensity Objects (%) (U2OS; [10]): 10% | Population Membrane Permeable-Phenotype (%) (U2OS; [10]): 84% | Population Mitochondria Different-Phenotype (%) (U2OS; [10]): 100% | Population Mitotic Cells (%) (U2OS; [10]): 11% | Population Normal (%) (U2OS; [10]): 89% | Population Pyknosed Nuclei (%) (U2OS; [10]): 7% | Population Tubulin-Different-Phenotype (%) (U2OS; [10]): 100% | Total Cell Count (U2OS; [10]): 135

CCOc1ccn(-c2ccc(F)cc2)c(=O)c1C(=O)Nc1ccc(Oc2ccnc(N)c2Cl)c(F)c1 [BMS-777607]
Growth Rate (HEK-293T; 0 h, replicate number 1, timepoint 0 hours): 1 | Growth Rate (HEK-293T; [1]): 0 | Growth Rate (HEK-293T; 12 h, replicate number 2, timepoint 12 hours): 1 | Growth Rate (HEK-293T; [2]): 1 | Growth Rate (HEK-293T; 24 h, replicate number 2, timepoint 24 hours): 0 | Population Apoptotic (%) (U2OS; [3]): 41% | Population Healthy Nuclei (%) (U2OS; [3]): 88% | Population Hoechst High Intensity Objects (%) (U2OS; [3]): 4% | Population Membrane Permeable-Phenotype (%) (U2OS; [3]): 35% | Population Mitochondria Different-Phenotype (%) (U2OS; [3]): 11% | Population Mitotic Cells (%) (U2OS; [3]): 58% | Population Normal (%) (U2OS; [3]): 95% | Population Pyknosed Nuclei (%) (U2OS; [3]): 6% | Total Cell Count (U2OS; [3]): 190 | Population Apoptotic (%) (U2OS; [4]): 28% | Population Fragmented Nuclei (%) (U2OS; [4]): 4% | Population Healthy Nuclei (%) (U2OS; [4]): 86% | Population Hoechst High Intensity Objects (%) (U2OS; [4]): 13% | Population Membrane Permeable-Phenotype (%) (U2OS; [4]): 40% | Population Mitochondria Different-Phenotype (%) (U2OS; [4]): 31% | Population Mitotic Cells (%) (U2OS; [4]): 71% | Population Normal (%) (U2OS; [4]): 86% | Population Pyknosed Nuclei (%) (U2OS; [4]): 8% | Population Tubulin-Different-Phenotype (%) (U2OS; [4]): 18% | Total Cell Count (U2OS; [4]): 94 | Population Apoptotic (%) (U2OS; [5]): 66% | Population Fragmented Nuclei (%) (U2OS; [5]): 2% | Population Healthy Nuclei (%) (U2OS; [5]): 91% | Population Hoechst High Intensity Objects (%) (U2OS; [5]): 1% | Population Membrane Permeable-Phenotype (%) (U2OS; [5]): 5% | Population Mitochondria Different-Phenotype (%) (U2OS; [5]): 33% | Population Mitotic Cells (%) (U2OS; [5]): 33% | Population Normal (%) (U2OS; [5]): 98% | Population Pyknosed Nuclei (%) (U2OS; [5]): 6% | Population Tubulin-Different-Phenotype (%) (U2OS; [5]): 29% | Total Cell Count (U2OS; [5]): 193 | Population Apoptotic (%) (U2OS; [6]): 0% | Population Fragmented Nuclei (%) (U2OS; [6]): 6% | Population Healthy Nuclei (%) (U2OS; [6]): 89% | Population Hoechst High Intensity Objects (%) (U2OS; [6]): 16% | Population Mitochondria Different-Phenotype (%) (U2OS; [6]): 30% | Population Mitotic Cells (%) (U2OS; [6]): 100% | Population Normal (%) (U2OS; [6]): 83% | Population Pyknosed Nuclei (%) (U2OS; [6]): 4% | Population Tubulin-Different-Phenotype (%) (U2OS; [6]): 37% | Total Cell Count (U2OS; [6]): 118 | Population Apoptotic (%) (U2OS; [7]): 57% | Population Fragmented Nuclei (%) (U2OS; [7]): 7% | Population Healthy Nuclei (%) (U2OS; [7]): 85% | Population Hoechst High Intensity Objects (%) (U2OS; [7]): 3% | Population Membrane Permeable-Phenotype (%) (U2OS; [7]): 37% | Population Mitochondria Different-Phenotype (%) (U2OS; [7]): 23% | Population Mitotic Cells (%) (U2OS; [7]): 42% | Population Normal (%) (U2OS; [7]): 96% | Population Pyknosed Nuclei (%) (U2OS; [7]): 7% | Population Tubulin-Different-Phenotype (%) (U2OS; [7]): 16% | Total Cell Count (U2OS; [7]): 196 | Population Apoptotic (%) (U2OS; [8]): 36% | Population Fragmented Nuclei (%) (U2OS; [8]): 6% | Population Healthy Nuclei (%) (U2OS; [8]): 81% | Population Hoechst High Intensity Objects (%) (U2OS; [8]): 10% | Population Membrane Permeable-Phenotype (%) (U2OS; [8]): 28% | Population Mitochondria Different-Phenotype (%) (U2OS; [8]): 35% | Population Mitotic Cells (%) (U2OS; [8]): 63% | Population Normal (%) (U2OS; [8]): 89% | Population Pyknosed Nuclei (%) (U2OS; [8]): 12% | Population Tubulin-Different-Phenotype (%) (U2OS; [8]): 20% | Total Cell Count (U2OS; [8]): 101 | Population Apoptotic (%) (U2OS; [9]): 26% | Population Fragmented Nuclei (%) (U2OS; [9]): 3% | Population Healthy Nuclei (%) (U2OS; [9]): 91% | Population Hoechst High Intensity Objects (%) (U2OS; [9]): 1% | Population Membrane Permeable-Phenotype (%) (U2OS; [9]): 5% | Population Mitochondria Different-Phenotype (%) (U2OS; [9]): 27% | Population Mitotic Cells (%) (U2OS; [9]): 73% | Population Normal (%) (U2OS; [9]): 98% | Population Pyknosed Nuclei (%) (U2OS; [9]): 5% | Population Tubulin-Different-Phenotype (%) (U2OS; [9]): 30% | Total Cell Count (U2OS; [9]): 263 | Population Apoptotic (%) (U2OS; [10]): 12% | Population Fragmented Nuclei (%) (U2OS; [10]): 2% | Population Healthy Nuclei (%) (U2OS; [10]): 90% | Population Hoechst High Intensity Objects (%) (U2OS; [10]): 8% | Population Membrane Permeable-Phenotype (%) (U2OS; [10]): 8% | Population Mitochondria Different-Phenotype (%) (U2OS; [10]): 34% | Population Mitotic Cells (%) (U2OS; [10]): 87% | Population Normal (%) (U2OS; [10]): 91% | Population Pyknosed Nuclei (%) (U2OS; [10]): 6% | Population Tubulin-Different-Phenotype (%) (U2OS; [10]): 36% | Total Cell Count (U2OS; [10]): 133
